Assay results published in ChEMBL document CHEMBL4152390, “Discovery of the First-in-Class Dual Histone Deacetylase-Proteasome Inhibitor” (J Med Chem, 2018).
Activity calls are given as the source filed them. The calls are words filed in the database; no cut-off is given here.

Assays:
[1] = target: T1, Protein deacetylase HDAC6 (Homo sapiens) (UniProt Q9UBN7); assay: Inhibition of HDAC6 in human SEM cells assessed as increase in acetyl-alpha tubulin expression at 0.1 to 10 uM after 24 hrs by immunoblot assay; assay type: cell-based
T1 sequence (whole entry): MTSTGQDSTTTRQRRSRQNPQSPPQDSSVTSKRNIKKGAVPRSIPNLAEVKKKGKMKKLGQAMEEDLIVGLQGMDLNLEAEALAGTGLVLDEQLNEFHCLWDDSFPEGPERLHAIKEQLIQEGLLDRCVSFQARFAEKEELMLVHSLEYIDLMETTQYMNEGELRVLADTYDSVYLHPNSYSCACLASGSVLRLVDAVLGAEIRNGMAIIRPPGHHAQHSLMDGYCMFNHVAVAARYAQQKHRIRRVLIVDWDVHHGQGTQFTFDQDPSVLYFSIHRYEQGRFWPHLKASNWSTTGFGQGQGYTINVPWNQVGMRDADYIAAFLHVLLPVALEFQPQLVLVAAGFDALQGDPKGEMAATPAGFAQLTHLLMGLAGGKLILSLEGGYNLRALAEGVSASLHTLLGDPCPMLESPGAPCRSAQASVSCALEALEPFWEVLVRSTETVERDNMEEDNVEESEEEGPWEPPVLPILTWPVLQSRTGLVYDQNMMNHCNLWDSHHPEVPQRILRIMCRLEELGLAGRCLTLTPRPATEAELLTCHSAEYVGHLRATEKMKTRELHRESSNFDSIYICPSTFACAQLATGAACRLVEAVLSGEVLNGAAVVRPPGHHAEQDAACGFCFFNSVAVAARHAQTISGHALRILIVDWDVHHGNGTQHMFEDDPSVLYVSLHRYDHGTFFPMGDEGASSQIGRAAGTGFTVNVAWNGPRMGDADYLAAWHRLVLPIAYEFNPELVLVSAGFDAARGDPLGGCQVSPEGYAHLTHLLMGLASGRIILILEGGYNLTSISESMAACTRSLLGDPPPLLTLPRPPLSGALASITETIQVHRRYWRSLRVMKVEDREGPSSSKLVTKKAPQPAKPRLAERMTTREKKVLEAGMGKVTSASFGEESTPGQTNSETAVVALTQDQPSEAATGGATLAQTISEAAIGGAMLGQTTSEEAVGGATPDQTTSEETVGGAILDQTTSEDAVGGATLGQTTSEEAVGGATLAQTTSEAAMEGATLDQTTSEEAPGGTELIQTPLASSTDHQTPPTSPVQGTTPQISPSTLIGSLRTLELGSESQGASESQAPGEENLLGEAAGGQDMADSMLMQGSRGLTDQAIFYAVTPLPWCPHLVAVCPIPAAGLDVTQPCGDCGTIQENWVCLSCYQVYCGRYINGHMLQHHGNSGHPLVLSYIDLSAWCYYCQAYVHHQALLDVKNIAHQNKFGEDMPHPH
Summary of the method: (§1)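 Cells exposed for 24 h at indicated concentrations; lysates immunoblotted for acetyl-α-tubulin, acetyl-histone H3, PARP, with GAPDH as loading control.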

[2] = system: SEM cells; assay: Inhibition of HDAC6/chymotrypsin-like activity of 20S proteasome in human SEM cells assessed as increase in cleaved PARP expression at 0.1 to 10 uM after 24 hrs by immunoblot assay; assay type: cell-based; summary of the method: as §1
[3] = target: T2, Proteasome Macropain subunit MB1 (Homo sapiens, UniProt P28074); assay: Inhibition of chymotrypsin-like activity of 20S proteasome in imatinib-resistant human SUP-B15 cells using Suc-LLVY aminoluciferin as substrate after 2 hrs by proteasome-Glo assay; assay type: cell-based
T2 sequence (P28074 whole entry): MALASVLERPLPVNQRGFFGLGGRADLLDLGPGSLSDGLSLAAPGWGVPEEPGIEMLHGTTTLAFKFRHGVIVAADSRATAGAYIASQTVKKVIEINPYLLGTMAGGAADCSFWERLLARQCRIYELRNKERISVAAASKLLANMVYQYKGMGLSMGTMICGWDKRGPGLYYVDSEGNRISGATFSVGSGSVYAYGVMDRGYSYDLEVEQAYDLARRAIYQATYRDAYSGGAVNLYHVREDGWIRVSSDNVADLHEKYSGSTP

[4] = target: T3, Proteasome component C5 (Homo sapiens) (UniProt P20618); assay: Inhibition of caspase-like activity of 20S proteasome in human HL60 cells at 4 nM to 25 uM using Z-nLPnLD-aminoluciferin as substrate after 2 hrs by proteasome-Glo assay; assay type: cell-based
T3 sequence (whole entry): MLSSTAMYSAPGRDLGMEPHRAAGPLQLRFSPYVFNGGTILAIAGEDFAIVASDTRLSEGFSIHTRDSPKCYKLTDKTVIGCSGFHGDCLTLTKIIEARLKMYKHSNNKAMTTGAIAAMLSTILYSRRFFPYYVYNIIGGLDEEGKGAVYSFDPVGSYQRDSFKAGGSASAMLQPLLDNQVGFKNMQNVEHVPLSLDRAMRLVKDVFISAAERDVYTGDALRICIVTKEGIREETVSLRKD

[5] = target: T3, Proteasome component C5 (Homo sapiens); assay: Inhibition of caspase-like activity of 20S proteasome in imatinib-resistant human SUP-B15 cells at 4 nM to 25 uM using Z-nLPnLD-aminoluciferin as substrate after 2 hrs by proteasome-Glo assay; assay type: cell-based
[6] = system: SEM cells; assay: Cytotoxicity against human SEM cells after 72 hrs by CellTiter-Glo luminescent cell viability assay; assay type: functional, cell-based
Summary of the method: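 Inhibitors dispensed in increasing concentrations (50 nM–25 μM) and cells exposed 72 h. Viability read by ATP-dependent luminescence (CellTiter-Glo). Raw data normalized to controls. IC50 obtained by sigmoid dose–response fit with non-linear regression.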

[7] = system: SUP-B15; assay: Cytotoxicity against imatinib-resistant human SUP-B15 cells after 72 hrs by CellTiter-Glo luminescent cell viability assay; assay type: functional, cell-based; settings: SUP-B15, 72 h
[8] = system: SEM cells; assay: Induction of early differentiation of human SEM cells assessed as increase in CD11b expression at IC50 to 2 times IC50 after 72 hrs by FACS analysis; assay type: functional, cell-based
Summary of the method: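 Surface CD11b and CD14 measured by FACS using fluorochrome-coupled monoclonal antibodies with matched isotype controls, after treatment in liquid medium.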

[9] = target: T4, Histone deacetylase 8 (Homo sapiens, UniProt Q9BY41); assay: Inhibition of C-terminal His-tagged recombinant human HDAC8 expressed in baculovirus infected insect cells using RHK(Ac)K(Ac)AMC as substrate by fluorescence-based assay
T4 sequence (Q9BY41 whole entry): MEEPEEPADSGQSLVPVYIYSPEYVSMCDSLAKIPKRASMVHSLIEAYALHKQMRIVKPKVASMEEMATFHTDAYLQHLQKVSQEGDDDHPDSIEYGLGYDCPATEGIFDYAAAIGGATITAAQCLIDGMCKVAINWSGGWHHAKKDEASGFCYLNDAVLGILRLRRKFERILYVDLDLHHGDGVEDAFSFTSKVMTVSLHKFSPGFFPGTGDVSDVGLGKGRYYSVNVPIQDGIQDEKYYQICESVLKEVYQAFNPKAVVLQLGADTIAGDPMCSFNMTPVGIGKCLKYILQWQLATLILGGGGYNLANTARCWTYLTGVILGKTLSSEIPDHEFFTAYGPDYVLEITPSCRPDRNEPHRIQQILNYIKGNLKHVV

In the case of `C[C@H](NC(=O)[C@H](CC(=O)NCC(C)(C)C)NC(=O)c1ccc(C(=O)NO)cc1)C(=O)NCc1ccccc1`, the inhibition [1] is reported as “Active”, the inhibition [2] is reported as “Active” and the IC50 [3] is reported as 820 nM. For the same compound, the inhibition [4] was “inactive”, the inhibition [5] was “inactive” and the IC50 [6] was 890 nM. The IC50 [7] was 1830 nM, the Activity [8] was “Active” and the IC50 [9] was 530 nM.
